ChEMBL document CHEMBL1153726, “Synthesis and anticancer activity of sclerophytin-inspired hydroisobenzofurans” (Bioorg Med Chem Lett, 2009)

Tests used:
Format in all cases: functional
[1] = system: OVCAR-5; assay: Growth inhibition of human OVCAR5 cells at 100 nM after 96 hrs by MTT assay; set-up: scale not given: the % may be the effect or the level left
[2] = system: NCI-H322M; assay: Growth inhibition of human NCI-H322M cells at 1 uM after 96 hrs by MTT assay; set-up: scale not given: the % may be the effect or the level left
[3] = system: OVCAR-4; assay: Growth inhibition of human OVCAR4 cells at 10 uM after 96 hrs by MTT assay; set-up: scale not given: the % may be the effect or the level left
[4] = system: KM12; assay: Growth inhibition of human KM12 cells after 96 hrs by MTT assay; conditions: KM12, 96 h
Method in brief: (§1)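 Run in the NCI 60 human tumour cell line panel as a five-dose assay. GI50 and LC50 were reported for each cell line.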

[5] = system: Malme-3M; assay: Growth inhibition of human MALME-3M cells at 1 uM after 96 hrs by MTT assay; set-up: scale not given: the % may be the effect or the level left
[6] = system: SK-MEL-5; assay: Growth inhibition of human SK-MEL-5 cells after 96 hrs by MTT assay; conditions: SK-MEL-5, 96 h
Method in brief: (§2)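 Tested in the NCI 60-cell-line panel in five-dose format; GI50 and LC50 values reported for each cell line.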

[7] = system: UACC-257; assay: Growth inhibition of human UACC257 cells after 96 hrs by MTT assay; conditions: UACC-257, 96 h; method in brief: as §2
[8] = system: SK-MEL-2; assay: Growth inhibition of human SK-MEL-2 cells at 1 uM after 96 hrs by MTT assay; set-up: scale not given: the % may be the effect or the level left
[9] = system: K562; assay: Growth inhibition of human K562 cells at 1 uM after 96 hrs by MTT assay; set-up: scale not given: the % may be the effect or the level left
[10] = system: UACC-257; assay: Growth inhibition of human UACC257 cells at 10 nM after 96 hrs by MTT assay; set-up: scale not given: the % may be the effect or the level left
[11] = system: HCC 2998; assay: Growth inhibition of human HCC2998 cells after 96 hrs by MTT assay; conditions: HCC 2998, 96 h; method in brief: as §1
[12] = system: SR; assay: Growth inhibition of human SR cells after 96 hrs by MTT assay; method in brief: as §2
[13] = system: SR; assay: Growth inhibition of human SR cells at 1 nM after 96 hrs by MTT assay; set-up: scale not given: the % may be the effect or the level left
[14] = system: LOX IMVI; assay: Growth inhibition of human LOXIMVI cells at 10 nM after 96 hrs by MTT assay; set-up: scale not given: the % may be the effect or the level left
[15] = system: OVCAR-5; assay: Growth inhibition of human OVCAR5 cells at 1 nM after 96 hrs by MTT assay; set-up: scale not given: the % may be the effect or the level left
[16] = system: SK-MEL-2; assay: Growth inhibition of human SK-MEL-2 cells at 10 nM after 96 hrs by MTT assay; set-up: scale not given: the % may be the effect or the level left
[17] = system: UACC-62; assay: Growth inhibition of human UACC62 cells at 1 nM after 96 hrs by MTT assay; set-up: scale not given: the % may be the effect or the level left
[18] = system: HCT-15; assay: Growth inhibition of human HCT15 cells at 10 nM after 96 hrs by MTT assay; set-up: scale not given: the % may be the effect or the level left
[19] = system: K562; assay: Growth inhibition of human K562 cells at 100 nM after 96 hrs by MTT assay; set-up: scale not given: the % may be the effect or the level left
[20] = system: SK-MEL-5; assay: Growth inhibition of human SK-MEL-5 cells at 100 nM after 96 hrs by MTT assay; set-up: scale not given: the % may be the effect or the level left
[21] = system: UACC-257; assay: Growth inhibition of human UACC257 cells at 10 uM after 96 hrs by MTT assay; set-up: scale not given: the % may be the effect or the level left
[22] = system: OVCAR-5; assay: Growth inhibition of human OVCAR5 cells at 10 nM after 96 hrs by MTT assay; set-up: scale not given: the % may be the effect or the level left
[23] = system: ACHN; assay: Growth inhibition of human ACHN cells after 96 hrs by MTT assay
[24] = system: COLO 205; assay: Growth inhibition of human COLO205 cells at 10 uM after 96 hrs by MTT assay; set-up: scale not given: the % may be the effect or the level left
[25] = system: A549; assay: Growth inhibition of human A549 cells after 96 hrs by MTT assay; conditions: A549, 96 h
[26] = read-out: Log10GI50 (converted)
[27] = read-out: Log10LC50 (converted)
[28] = read-out: LC50 (the source's name)

Molecule `C=C(C)[C@H]1CC=C(C)C2=CO[C@@H](c3ccccc3F)[C@@H]21` has an Activity [1] of 100%, an Activity [2] of 49% and an Activity [3] of 88.01%. The GI50 ([4]; read-out: GI50) was 4.02 µM, the LC50 ([4]; read-out: LC50) was 40.4 µM and the GI50 [4, 26] was 3.98 µM. It also gave an LC50 [4, 27] of 40.7 µM, a TGI ([4]; read-out: Log10TGI (converted)) of 15.8 µM and a TGI ([4]; read-out: TGI) of 15.7 µM. It also gave an Activity [5] of 19%, a GI50 ([6]; read-out: GI50) of 2.48 µM and a CC50 [6, 28] of 38.6 µM. For the same molecule, the GI50 [6, 26] was 2.51 µM, the CC50 [6, 27] was 38.9 µM and the TGI ([6]; read-out: Log10TGI (converted)) was 14.8 µM. The TGI ([6]; read-out: TGI) was 14.9 µM, the GI50 ([7]; read-out: GI50) was 6.71 µM and the CC50 [7, 28] was 50.9 µM. It also gave a GI50 [7, 26] of 6.76 µM, a CC50 [7, 27] of 51.3 µM and a TGI ([7]; read-out: Log10TGI (converted)) of 21.4 µM. For the same molecule, the TGI ([7]; read-out: TGI) was 21.3 µM, the Activity [8] was 31% and the Activity [9] was 10%. For the same molecule, the Activity [10] was 90%, the GI50 ([11]; read-out: GI50) was 6.4 µM and the CC50 [11, 28] was 45.3 µM. It also gave a GI50 [11, 26] of 6.46 µM, a CC50 [11, 27] of 45.7 µM and a TGI ([11]; read-out: Log10TGI (converted)) of 19.5 µM. The TGI ([11]; read-out: TGI) was 19.3 µM, the GI50 ([12]; read-out: GI50) was 0.798 µM and the CC50 [12, 28] was 23.9 µM. The GI50 [12, 26] was 0.794 µM, the CC50 [12, 27] was 24 µM and the TGI ([12]; read-out: Log10TGI (converted)) was 3.72 µM. It also gave a TGI ([12]; read-out: TGI) of 3.67 µM, an Activity [13] of 83% and an Activity [14] of 91%. It also gave an Activity [15] of 97%, an Activity [16] of 82% and an Activity [17] of 88%. It also gave an Activity [18] of 95%, an Activity [19] of 68% and an Activity [20] of 69%. For the same molecule, the Activity [21] was 76.82%, the Activity [22] was 84% and the GI50 ([23]; read-out: GI50) was 6.39 µM. It also gave a CC50 [23, 28] of 43.8 µM, a GI50 [23, 26] of 6.46 µM and a CC50 [23, 27] of 43.7 µM. It also gave a TGI ([23]; read-out: Log10TGI (converted)) of 19.1 µM, a TGI ([23]; read-out: TGI) of 19 µM and an Activity [24] of 101.29%. For the same molecule, the GI50 ([25]; read-out: GI50) was 6.17 µM, the CC50 [25, 28] was > 100 µM and the GI50 [25, 26] was 6.17 µM. For the same molecule, the CC50 [25, 27] was > 100 µM, the TGI ([25]; read-out: Log10TGI (converted)) was 30.2 µM and the TGI ([25]; read-out: TGI) was 30.1 µM.
